Test results published in ChEMBL document CHEMBL4033743, “Design, synthesis, and structure-activity relationships of pyrimido[4,5-b]indole-4-amines as microtubule depolymerizing agents that are effective against multidrug resistant cells” (Bioorg Med Chem Lett, 2017).
Activity calls are given as the source filed them.

Legend:
Bos taurus = organism: Bos taurus; experiment: Inhibition of [3H]colchicine binding to bovine brain tubulin at 5 uM
[1] = Inhibition of bovine brain tubulin assembly; design: species or system Bos taurus
SK-OV-3 = experiment: Antiproliferative activity against human SKOV3 cells by SRB assay; type: functional, cell-based
Procedure, shortened: (§1)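 Antiproliferative IC50s were measured by SRB assay in isogenic cell-line pairs. For Pgp-mediated resistance, the pair was parental SK-OV-3 ovarian cancer cells and Pgp-expressing SK-OV-3 MDR-1-M6/6 cells. For βIII-tubulin-mediated resistance, the pair was parental HeLa cells and βIII-tubulin-expressing HeLa cells.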

[2] = Induction of microtubule depolymerization in rat A10 cells assessed as cellular microtubule loss incubated for 18 hrs by indirect immunofluorescence assay; type: cell-based; conditions: A10, 18 h
Procedure, shortened: (§2)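 Cellular microtubule loss was scored. EC50 was defined as the concentration causing 50% loss of cellular microtubules.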

HeLa [3] = experiment: Resistance index, ratio of IC50 for antiproliferative activity against human HeLa cells expressing beta3-tubulin cells to IC50 for antiproliferative activity against human HeLa cells; type: functional
Procedure, shortened: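 Relative resistance (Rr) was calculated as the SRB IC50 in βIII-tubulin-expressing HeLa cells divided by the SRB IC50 in parental HeLa cells.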

[4] = Antiproliferative activity against human SKOV3-MDR1-M6/6 cells by SRB assay; type: functional, cell-based; procedure, shortened: as §1
HeLa [5] = experiment: Antiproliferative activity against human HeLa cells by SRB assay; type: functional, cell-based; procedure, shortened: as §1
HeLa [6] = experiment: Antiproliferative activity against human HeLa cells expressing beta3-tubulin by SRB assay; type: functional, cell-based; procedure, shortened: as §1
MDA-MB-435 = experiment: Antiproliferative activity against human MDA-MB-435 cells by SRB assay; type: functional, cell-based
Procedure, shortened: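 Proliferation of MDA-MB-435 melanoma cells was read by sulforhodamine B (SRB) assay. IC50 was taken as the concentration causing 50% inhibition of proliferation.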

[7] = Resistance index, ratio of IC50 for antiproliferative activity against human SKOV3-MDR1-M6/6 cells to IC50 for antiproliferative activity against human SKOV3 cells; type: functional
Procedure, shortened: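 Relative resistance (Rr) was calculated as the SRB IC50 in Pgp-expressing SK-OV-3 MDR-1-M6/6 cells divided by the SRB IC50 in parental SK-OV-3 cells.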

[8] = Ratio of EC50 for induction of microtubule depolymerization in rat A10 cells to IC50 for antiproliferative activity against human MDA-MB-435 cells
Rattus norvegicus = organism: Rattus norvegicus; experiment: Induction of microtubule depolymerization in rat A10 cells assessed as cellular microtubule loss up to 40 uM incubated for 18 hrs by indirect immunofluorescence assay; type: cell-based; procedure, shortened: as §2

| SMILES | inhibition (Bos taurus) [%] | IC50 [1] [nM] | IC50 (SK-OV-3) [nM] | EC50 [2] [nM] | IC50 (HeLa [5]) [nM] | IC50 (HeLa [6]) [nM] | IC50 (MDA-MB-435) [nM] | Ratio IC50 (HeLa [3]) | IC50 [4] [nM] | Ratio IC50 [7] | Ratio [8] | Activity (Rattus norvegicus) |
| --- | --- | --- | --- | --- | --- | --- | --- | --- | --- | --- | --- | --- |
| COc1ccc(N(C)c2nc(N)nc3[nH]c4cccc(Cl)c4c23)cc1 |  |  |  |  |  |  | 3900 |  |  |  |  | inactive |
| COc1ccc(N(C)c2nc(N)nc3[nH]c4cccc(C)c4c23)cc1 |  |  |  | 1400 |  |  | 220 |  |  |  | 6.5 |  |
| CSc1ccc(N(C)c2nc(N)nc3[nH]c4ccccc4c23)cc1 | 67 | 2300 | 156 | 1100 | 118 | 78.4 | 89.1 | 0.7 | 160 | 1 | 12 |  |
| COc1ccc(N(C)c2nc(C)nc3[nH]c4ccccc4c23)cc1 | 67 | 1200 | 60.5 | 130 | 50.5 | 31.8 | 33.9 | 0.6 | 78 | 1.3 | 3.8 |  |

Further molecules by falling IC50 (MDA-MB-435), results first:

| inhibition (Bos taurus) [%] | IC50 [1] [nM] | IC50 (SK-OV-3) [nM] | EC50 [2] [nM] | IC50 (HeLa [5]) [nM] | IC50 (HeLa [6]) [nM] | IC50 (MDA-MB-435) [nM] | SMILES | Ratio IC50 (HeLa [3]) | IC50 [4] [nM] | Ratio IC50 [7] | Ratio [8] | Activity (Rattus norvegicus) |
| --- | --- | --- | --- | --- | --- | --- | --- | --- | --- | --- | --- | --- |
|  |  |  | 3700 |  |  | 271 | COc1ccc2c(c1)CCCN2c1nc(N)nc2[nH]c3cccc(Cl)c3c12 |  |  |  | 15 |  |
| 62 | 2300 | 173 | 1200 | 142 | 99.5 | 130 | COc1ccc(N(C)c2ncnc3[nH]c4ccccc4c23)cc1 | 0.8 | 224 | 1.4 | 9.2 |  |
| 71 | 2200 | 83.2 | 150 | 72.1 | 87 | 54.4 | COc1ccc2c(c1)CCCN2c1nc(N)nc2[nH]c3ccccc3c12 | 1.2 | 135 | 1.6 | 2.8 |  |
